This sample holds only a part of the variants without activity.
B1: tRNA (parent)
chain: GUUCCGUUGGCGUAAUGGUAACGCGUCUCCCUCCUAAGGAGAAGACUGCGGGUUCGAGUCCCGUACGGAACG

Variants of: B1
Assay: yeast fitness relative to wild type (ratio to wild type); higher = fitter; tRNA-Arg(CCU), competitive growth, 37 C, YPD
Method in brief: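 Genotype frequency changes were the basis for Darwinian fitness relative to wild type. The frequencies came from 100-nucleotide paired-end sequencing of gene amplicons from the start population and each end population of pooled yeast strains with tRNA-Arg(CCU) gene variants at the native locus. Competition ran in YPD at 37°C for 24 hours in six replicates, genotypes needed ≥ 100 starting reads, and estimates < 0.5 were set to 0.5.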

U8A C31G C46U C60A and U8A G10C C66U cannot be ordered by yeast fitness: no more than 0.5 for the first, no more than 0.5 for the second.

U8C A42G G51U A57U and U8A C27A G39C G51C cannot be ordered by yeast fitness: no more than 0.5 for the first, no more than 0.5 for the second.

First: U8A G58A
Second: U8A U13C C66U
The yeast fitness of the first is higher: 0.771 for the first, 0.607 for the second.

U8C A21U G67C A69U and U8A G9C G38A A40C cannot be ordered by yeast fitness: no more than 0.5 for the first, no more than 0.5 for the second.

U8A C11U G25C G39C A45U and U8A C24A U64A cannot be ordered by yeast fitness: no more than 0.5 for the first, no more than 0.5 for the second.

Going from U8A A20G U26C A40C to U8A G12C A21C C27G C31U G52A, the yeast fitness falls from 0.617 to 0.59.

Going from U8A G18C C27U G51C C55A C62U A65U A69U to U7G U26C, the yeast fitness rises from 0.647 to 0.88.

First: U8A A15U C29U
Second: U7G G9A A43C
The yeast fitness of the first is lower: no more than 0.5 for the first, 0.515 for the second.

U8A U13A A14C G56C and U8A A21C C29A G39A U54G G58C cannot be ordered by yeast fitness: no more than 0.5 for the first, no more than 0.5 for the second.

U8C A14U C22G C30U U54C and U8A G10A U26G G58A cannot be ordered by yeast fitness: no more than 0.5 for the first, no more than 0.5 for the second.

U8C A15G U19A C29A A36G G51A and U7G G63A G67C cannot be ordered by yeast fitness: no more than 0.5 for the first, no more than 0.5 for the second.

Going from U8A A20U C34U A45C to U8A G23A, the yeast fitness rises from 0.567 to 0.597.

Going from U8A A42U C62A A70C to U8A U19G C22U G58A, the yeast fitness rises from no more than 0.5 to 0.568.

U8A G18C C27U A65C and U8A C24G A43G C49U cannot be ordered by yeast fitness: no more than 0.5 for the first, no more than 0.5 for the second.

U8A G9U A42C G52C and U8C A15U U16A U26A G58A cannot be ordered by yeast fitness: no more than 0.5 for the first, no more than 0.5 for the second.

U8A C29U C31A G38A and U8A G17A C22U C24U U28C U54G A57C C62U cannot be ordered by yeast fitness: no more than 0.5 for the first, no more than 0.5 for the second.

U8C A40C C62G and U8C A20U A21U U26G C31A U53A A69C cannot be ordered by yeast fitness: no more than 0.5 for the first, no more than 0.5 for the second.

U8A A42C G52C and U8A A14G C24G A65C cannot be ordered by yeast fitness: no more than 0.5 for the first, no more than 0.5 for the second.

U7G U32A C46U C60A and U8A G18C C24A C29U U32C cannot be ordered by yeast fitness: no more than 0.5 for the first, no more than 0.5 for the second.

U8A G18A U32C and U8C A20C G51A cannot be ordered by yeast fitness: no more than 0.5 for the first, no more than 0.5 for the second.

Going from U7G G9C G50C to U8A G18C C24A U32C A69U, the yeast fitness falls from 0.668 to 0.565.

First: U7G G68C
Second: U8A G44C A57U
The yeast fitness of the first is higher: 0.895 for the first, no more than 0.5 for the second.

U8A C46A G68C and U7G G23C A45U G51C cannot be ordered by yeast fitness: no more than 0.5 for the first, no more than 0.5 for the second.

U8A C34U C55U C66A and U7G U13C A37U C60G cannot be ordered by yeast fitness: no more than 0.5 for the first, no more than 0.5 for the second.

U7G G10C G58A and U8A G10A G67U cannot be ordered by yeast fitness: no more than 0.5 for the first, no more than 0.5 for the second.

Compared with U8A C29G A70G, U8C A20G C34G A37G G44A is higher in yeast fitness: no more than 0.5 for the first, 0.627 for the second.

U8A U13A A14C U16A G63A G67A and U8A C29A U54C cannot be ordered by yeast fitness: no more than 0.5 for the first, no more than 0.5 for the second.

Going from U8A A21G to U7G G18C C31A, the yeast fitness falls from 0.681 to no more than 0.5.

First: U8A G67A
Second: U8A U32G A36C U47G
The yeast fitness of the first is higher: 0.586 for the first, no more than 0.5 for the second.

Compared with U8C A21U C34A A40C G68C, U8C A21G A70G is higher in yeast fitness: no more than 0.5 for the first, 0.747 for the second.

U8A A20C C62A and U8A A37G G41C A43U cannot be ordered by yeast fitness: no more than 0.5 for the first, no more than 0.5 for the second.

First: U8C A20G C34G C66U
Second: U8A C24U U28C A40C G67C
The yeast fitness of the first is higher: 0.696 for the first, no more than 0.5 for the second.

Compared with U8A A14U A15G U32C A57U, U8A G25A U26A A42C is lower in yeast fitness: 0.599 for the first, no more than 0.5 for the second.

Compared with U8A C30A A37G C46U A57C, U8A A20C C31U is lower in yeast fitness: 0.579 for the first, no more than 0.5 for the second.

First: U8A G12A A20C G56C U59A
Second: U8A G18A G41C A57G
The yeast fitness of the first is higher: 0.581 for the first, no more than 0.5 for the second.

U8A G10C A20U G41U G51C and U8C A21U U32A C49U C55U cannot be ordered by yeast fitness: no more than 0.5 for the first, no more than 0.5 for the second.

First: U7G G44C
Second: U7G U28C U59C U64C A70C
The yeast fitness of the first is higher: 0.666 for the first, no more than 0.5 for the second.

First: U8A C33G A42U A43U C49U A65C G68C
Second: U8A U28C
The yeast fitness of the first is lower: no more than 0.5 for the first, 0.738 for the second.

Compared with U7G G25C C60A, U8C A15C U32C C61U A65U C66U is lower in yeast fitness: 0.623 for the first, no more than 0.5 for the second.

First: U8C A21G A69C
Second: U8A C24U A40U A42C A45U C49U
The yeast fitness of the first is higher: 0.761 for the first, no more than 0.5 for the second.

First: U8A U26A C55G
Second: U8A G18C C24A U32C
The yeast fitness of the first is lower: no more than 0.5 for the first, 0.607 for the second.

U8C A20U C29U C30G A37G G44A and U8A U47A C60A cannot be ordered by yeast fitness: no more than 0.5 for the first, no more than 0.5 for the second.

Compared with U8A C61A A65U, U8C A42U is higher in yeast fitness: 0.554 for the first, 0.791 for the second.

U7G G12A G25A C33G C62U and U8C A42G A70C cannot be ordered by yeast fitness: no more than 0.5 for the first, no more than 0.5 for the second.

U8A G12A C22A C31G G58A C61A and U8A G25C A37C C66U cannot be ordered by yeast fitness: no more than 0.5 for the first, no more than 0.5 for the second.

Compared with U7G G23C C30G A36U C61U A65U, U8A A21G A36G is higher in yeast fitness: 0.527 for the first, 0.65 for the second.

Going from U8A C31A to U7G G58C C66U, the yeast fitness rises from 0.605 to 0.645.

Going from U8A A57U to U7G G12C G23C C29G, the yeast fitness rises from 0.502 to 0.739.

U8A C11U U47G and U8C A15C C27U A45C cannot be ordered by yeast fitness: no more than 0.5 for the first, no more than 0.5 for the second.

Going from U8C A15U A20C G23A G50C to U8A A15C G18C C49U, the yeast fitness rises from no more than 0.5 to 0.603.

First: U8A G23C C61U
Second: U7G U19A C30G C33U C61G
The yeast fitness of the first is higher: 0.575 for the first, no more than 0.5 for the second.

Compared with U7G G56A, U8A C34G is lower in yeast fitness: 1.06 for the first, no more than 0.5 for the second.

U8A U26A C29A A65C A70C and U8C A15C U32C cannot be ordered by yeast fitness: no more than 0.5 for the first, no more than 0.5 for the second.

Going from U7G G67C to U7G G48A G68U A70C, the yeast fitness falls from 0.856 to 0.541.

U8C A15C A57G A69C and U8C A36U G38A G68C cannot be ordered by yeast fitness: no more than 0.5 for the first, no more than 0.5 for the second.

First: U8C A15U G38C G39A A43C C60G A65C
Second: U8A G39C A70C
The yeast fitness of the first is lower: no more than 0.5 for the first, 0.751 for the second.

Going from U8A A43G A45C C49G to U8A C29U G51C, the yeast fitness falls from 0.58 to 0.571.

U8A C31G C55U G67C and U8A G18C C24A U32C U64C A65G cannot be ordered by yeast fitness: no more than 0.5 for the first, no more than 0.5 for the second.

Compared with U8A A42U, U8C A14U G48C A70C is lower in yeast fitness: 0.833 for the first, no more than 0.5 for the second.

U8A G18C C27U U32C C66G A70U and U8A G18C G25C cannot be ordered by yeast fitness: no more than 0.5 for the first, no more than 0.5 for the second.

U8A U32G A37G G63U A70U and U8A A15C A21G C27U C46U cannot be ordered by yeast fitness: no more than 0.5 for the first, no more than 0.5 for the second.

First: U8A C11A A36G C61G A69G
Second: U8A C11G C34G
The yeast fitness of the first is lower: no more than 0.5 for the first, 0.624 for the second.

U8C A14C C33A C46A G67A and U8A C30G U59A cannot be ordered by yeast fitness: no more than 0.5 for the first, no more than 0.5 for the second.

Going from U8A C11U A15G G63C to U8A C29G A40G, the yeast fitness rises from no more than 0.5 to 0.639.

Going from U8A A14U A42G to U8C A21G A42G, the yeast fitness rises from no more than 0.5 to 0.675.

Compared with U7G U8G C31U U35A U47C, U8A U54C is higher in yeast fitness: no more than 0.5 for the first, 0.657 for the second.

U8A A15U A37C G68A and U8A A21U C30U G48A G67C A69U cannot be ordered by yeast fitness: no more than 0.5 for the first, no more than 0.5 for the second.

First: U8C A15C C34U A57C
Second: U7G G10C C33U U53G C60A G68U A69C
The yeast fitness of the first is lower: no more than 0.5 for the first, 0.776 for the second.

U8A A20C C31A A57C C66A A69U and U8A C66A G68C cannot be ordered by yeast fitness: no more than 0.5 for the first, no more than 0.5 for the second.

Compared with U8A G25C A37C, U8A A40U G52C is higher in yeast fitness: no more than 0.5 for the first, 0.573 for the second.

First: U8A U13A A14C U16C
Second: U8A G23C G51C C62G
The yeast fitness of the first is lower: no more than 0.5 for the first, 0.727 for the second.

First: U7G U26C A42U C46U
Second: U8A A14C C24U U26A U28G U54G
The yeast fitness of the first is higher: 0.581 for the first, no more than 0.5 for the second.

Going from U7G G48A A69C to U8A G12C U47A C62U, the yeast fitness falls from 0.697 to 0.545.

First: U7G G10C
Second: U8A C60A
The yeast fitness of the first is higher: 0.709 for the first, no more than 0.5 for the second.

U8A A43U G52C C60A and U8A C11U U47G G67A cannot be ordered by yeast fitness: no more than 0.5 for the first, no more than 0.5 for the second.

U8A G18A C34U A42C and U8A A45G C61G C62U cannot be ordered by yeast fitness: no more than 0.5 for the first, no more than 0.5 for the second.

Going from U8A C11U A37U U64A to U8A U28A C66U, the yeast fitness falls from 0.545 to no more than 0.5.

Compared with U8C A14U C22G C30U A57C C61A G67A, U7G U59A is higher in yeast fitness: no more than 0.5 for the first, 0.754 for the second.

U8A C11U C61U C62U C66A and U8C A15C U32C A69C cannot be ordered by yeast fitness: no more than 0.5 for the first, no more than 0.5 for the second.

U8A C27A A37U and U8A G17A C31U C33U C34U C46G C62A cannot be ordered by yeast fitness: no more than 0.5 for the first, no more than 0.5 for the second.

U8C A14C G18A C31U A45G and U8A C30U A57C cannot be ordered by yeast fitness: no more than 0.5 for the first, no more than 0.5 for the second.

First: U8A G18A C30A U32A U35G A65C
Second: U8A C24U A40U A42C A45U
The yeast fitness of the first is lower: no more than 0.5 for the first, 0.563 for the second.

Going from U8A G10A A43C to U8A C30G C46A G63A, the yeast fitness falls from 0.646 to no more than 0.5.

U8C A15C A21U gave a yeast fitness of no more than 0.5.

Reference: the RNAGym collection of RNA variant scans (doi:10.1126/science.aae0568)
